Data on 19 compounds can be found in PMC10842602 (Bioorganic & medicinal chemistry, 2023).

One data set concerns GABAA Cl– channels. The note with it: binding displacement assay; cited from earlier work.
In data set [1] the test system is neurons from Kcnt1^L/L mice. The note with it: brain slices, 10 μM; cited from earlier work.
Data set [2] concerns the target T1, WT human SLACK (Homo sapiens, UniProt Q5JUK3).
T1 sequence (Q5JUK3 1-1235 isoform Q5JUK3-3): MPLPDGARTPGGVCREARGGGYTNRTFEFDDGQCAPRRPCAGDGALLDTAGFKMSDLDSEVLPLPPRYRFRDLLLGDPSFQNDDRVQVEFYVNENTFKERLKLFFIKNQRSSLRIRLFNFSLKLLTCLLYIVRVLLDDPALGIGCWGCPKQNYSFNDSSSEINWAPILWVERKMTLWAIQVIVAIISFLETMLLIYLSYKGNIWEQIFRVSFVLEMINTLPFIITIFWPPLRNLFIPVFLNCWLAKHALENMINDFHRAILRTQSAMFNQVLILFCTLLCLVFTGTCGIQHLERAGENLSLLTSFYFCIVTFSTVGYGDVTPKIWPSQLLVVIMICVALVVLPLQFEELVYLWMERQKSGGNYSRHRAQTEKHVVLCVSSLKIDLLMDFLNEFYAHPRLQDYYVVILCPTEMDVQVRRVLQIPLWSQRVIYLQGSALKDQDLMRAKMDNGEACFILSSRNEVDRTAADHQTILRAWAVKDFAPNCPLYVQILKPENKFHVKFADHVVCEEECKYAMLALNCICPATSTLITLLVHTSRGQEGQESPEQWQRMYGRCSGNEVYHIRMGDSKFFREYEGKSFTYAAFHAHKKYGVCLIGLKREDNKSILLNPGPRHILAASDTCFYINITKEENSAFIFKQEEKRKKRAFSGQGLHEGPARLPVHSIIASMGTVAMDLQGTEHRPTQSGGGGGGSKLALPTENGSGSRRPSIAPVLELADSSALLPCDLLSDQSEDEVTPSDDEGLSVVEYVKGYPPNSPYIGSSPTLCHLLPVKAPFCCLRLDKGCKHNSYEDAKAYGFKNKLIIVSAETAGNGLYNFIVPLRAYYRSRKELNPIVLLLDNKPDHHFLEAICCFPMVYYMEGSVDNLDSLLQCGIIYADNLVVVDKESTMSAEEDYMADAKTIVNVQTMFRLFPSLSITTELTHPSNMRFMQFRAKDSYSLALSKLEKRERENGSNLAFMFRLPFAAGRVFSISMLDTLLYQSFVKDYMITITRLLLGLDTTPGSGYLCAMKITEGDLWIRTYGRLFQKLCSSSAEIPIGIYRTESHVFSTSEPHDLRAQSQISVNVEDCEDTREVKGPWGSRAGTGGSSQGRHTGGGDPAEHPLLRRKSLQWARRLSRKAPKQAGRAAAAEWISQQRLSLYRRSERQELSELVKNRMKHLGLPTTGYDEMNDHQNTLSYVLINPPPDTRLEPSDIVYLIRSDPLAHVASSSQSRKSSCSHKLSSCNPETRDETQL
In words: Whole-cell voltage-clamp electrophysiology, automated patch clamp. The format is cell-based. The note with it: CRC, CHO cells expressing WT SLACK. An outline of the steps: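 CHO cells stably expressing wild-type human SLACK. Currents recorded in whole-cell voltage-clamp mode on an automated patch clamp platform. IC50 derived from concentration-response data for a selected subset of analogs.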
For orientation: Patch clamp records ionic current or voltage across a cell membrane.

A further data set addresses Maxi-K (Slo1 α1/β3) (Homo sapiens, UniProt Q12791). In words: Tl+ flux assay in HEK-293 cells expressing Maxi-K. The note with it: CRC. It is filed as cell-based.
The target of data set [3] is T1, WT human SLACK. In words: Tl+ flux assay in HEK-293 cells stably expressing WT human SLACK. It is filed as cell-based. The note with it: for IC50 / EC50: CRC. The method in brief:
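Stably transfected HEK-293 cells expressing wild-type human SLACK; thallium flux read-out. IC50 or EC50 taken from concentration-response curves, and each compound classed as inhibitor, activator or not active. Efficacy is the response amplitude at 30 μM test compound, as a percentage of the maximum response to a reference SLACK inhibitor (for inhibitors) or loxapine (for activators).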

The next data set deals with T2, human A934T SLACK (Homo sapiens, UniProt Q5JUK3, A915T).
T2 sequence (Q5JUK3 1-1235 isoform Q5JUK3-3 A934T): T1 sequence (Q5JUK3 1-1235 isoform Q5JUK3-3) with A934T
Description: Tl+ flux assay in HEK-293 cells expressing A934T SLACK. The format is cell-based. The note with it: CRC.

Data set [4] can be described thus: Metabolic stability in mouse liver microsomes. It is filed as in vitro ADME. The note with it: multiple time points. For orientation: Liver microsomes are vesicles of endoplasmic reticulum, rich in cytochrome P450 enzymes.
Another data set has as its target hERG (Homo sapiens, UniProt Q12809). In words: Tl+ flux assay in HEK-293 stably expressing hERG. The format is cell-based. The note with it: 10 μM concentration. A general note: hERG is a cardiac potassium channel; its block is linked to QT prolongation.
Where [5] appears, read: IC50 for compounds of mode Inh (also cells printed Inactive).

Changes are numbered by the printed parent chain. Bounds are passed on as bounds.

Maxi-K (Slo1 α1/β3), sequence (Q12791 whole entry, species assumed): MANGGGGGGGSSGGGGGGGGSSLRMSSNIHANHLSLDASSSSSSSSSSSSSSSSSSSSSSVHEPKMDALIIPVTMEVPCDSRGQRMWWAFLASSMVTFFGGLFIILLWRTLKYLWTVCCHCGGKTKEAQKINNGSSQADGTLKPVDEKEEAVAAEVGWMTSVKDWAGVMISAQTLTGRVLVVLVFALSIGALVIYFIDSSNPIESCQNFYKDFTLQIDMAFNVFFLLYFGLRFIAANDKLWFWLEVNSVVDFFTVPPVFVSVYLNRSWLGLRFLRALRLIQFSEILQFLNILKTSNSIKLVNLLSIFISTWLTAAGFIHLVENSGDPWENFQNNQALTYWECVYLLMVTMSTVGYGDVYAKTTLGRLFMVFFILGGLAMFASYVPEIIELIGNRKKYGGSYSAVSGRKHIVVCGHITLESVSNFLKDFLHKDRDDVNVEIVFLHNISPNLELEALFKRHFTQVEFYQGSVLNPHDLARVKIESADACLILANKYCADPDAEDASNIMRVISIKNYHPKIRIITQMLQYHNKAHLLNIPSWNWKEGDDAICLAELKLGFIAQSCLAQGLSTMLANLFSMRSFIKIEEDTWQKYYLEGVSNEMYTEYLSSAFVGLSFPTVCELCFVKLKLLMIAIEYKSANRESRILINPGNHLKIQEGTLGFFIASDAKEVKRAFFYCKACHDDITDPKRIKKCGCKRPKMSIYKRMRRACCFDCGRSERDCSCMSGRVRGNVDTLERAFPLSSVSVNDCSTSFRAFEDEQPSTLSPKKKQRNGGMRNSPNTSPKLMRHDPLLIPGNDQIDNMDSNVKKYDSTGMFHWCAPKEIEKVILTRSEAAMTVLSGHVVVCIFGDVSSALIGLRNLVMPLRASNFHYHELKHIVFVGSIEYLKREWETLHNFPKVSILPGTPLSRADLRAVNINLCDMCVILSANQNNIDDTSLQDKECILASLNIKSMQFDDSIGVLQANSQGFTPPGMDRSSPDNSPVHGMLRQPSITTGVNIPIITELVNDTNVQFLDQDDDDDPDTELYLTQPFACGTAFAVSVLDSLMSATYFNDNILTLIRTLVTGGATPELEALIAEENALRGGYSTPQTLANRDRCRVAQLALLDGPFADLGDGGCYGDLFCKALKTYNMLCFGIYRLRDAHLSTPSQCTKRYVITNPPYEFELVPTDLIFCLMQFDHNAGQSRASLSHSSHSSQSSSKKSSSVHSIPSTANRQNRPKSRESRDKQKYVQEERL
Maxi-K (Slo1 α1/β3), sequence (Q9NPA1 whole entry partner, species assumed): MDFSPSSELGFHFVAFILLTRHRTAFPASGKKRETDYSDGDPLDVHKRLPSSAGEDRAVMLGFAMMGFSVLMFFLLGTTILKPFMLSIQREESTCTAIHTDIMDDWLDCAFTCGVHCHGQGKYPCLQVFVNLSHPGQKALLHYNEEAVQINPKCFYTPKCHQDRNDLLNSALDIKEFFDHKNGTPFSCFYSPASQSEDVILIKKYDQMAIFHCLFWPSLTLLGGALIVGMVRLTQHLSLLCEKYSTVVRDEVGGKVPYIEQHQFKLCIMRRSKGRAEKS
hERG, sequence (Q12809 whole entry): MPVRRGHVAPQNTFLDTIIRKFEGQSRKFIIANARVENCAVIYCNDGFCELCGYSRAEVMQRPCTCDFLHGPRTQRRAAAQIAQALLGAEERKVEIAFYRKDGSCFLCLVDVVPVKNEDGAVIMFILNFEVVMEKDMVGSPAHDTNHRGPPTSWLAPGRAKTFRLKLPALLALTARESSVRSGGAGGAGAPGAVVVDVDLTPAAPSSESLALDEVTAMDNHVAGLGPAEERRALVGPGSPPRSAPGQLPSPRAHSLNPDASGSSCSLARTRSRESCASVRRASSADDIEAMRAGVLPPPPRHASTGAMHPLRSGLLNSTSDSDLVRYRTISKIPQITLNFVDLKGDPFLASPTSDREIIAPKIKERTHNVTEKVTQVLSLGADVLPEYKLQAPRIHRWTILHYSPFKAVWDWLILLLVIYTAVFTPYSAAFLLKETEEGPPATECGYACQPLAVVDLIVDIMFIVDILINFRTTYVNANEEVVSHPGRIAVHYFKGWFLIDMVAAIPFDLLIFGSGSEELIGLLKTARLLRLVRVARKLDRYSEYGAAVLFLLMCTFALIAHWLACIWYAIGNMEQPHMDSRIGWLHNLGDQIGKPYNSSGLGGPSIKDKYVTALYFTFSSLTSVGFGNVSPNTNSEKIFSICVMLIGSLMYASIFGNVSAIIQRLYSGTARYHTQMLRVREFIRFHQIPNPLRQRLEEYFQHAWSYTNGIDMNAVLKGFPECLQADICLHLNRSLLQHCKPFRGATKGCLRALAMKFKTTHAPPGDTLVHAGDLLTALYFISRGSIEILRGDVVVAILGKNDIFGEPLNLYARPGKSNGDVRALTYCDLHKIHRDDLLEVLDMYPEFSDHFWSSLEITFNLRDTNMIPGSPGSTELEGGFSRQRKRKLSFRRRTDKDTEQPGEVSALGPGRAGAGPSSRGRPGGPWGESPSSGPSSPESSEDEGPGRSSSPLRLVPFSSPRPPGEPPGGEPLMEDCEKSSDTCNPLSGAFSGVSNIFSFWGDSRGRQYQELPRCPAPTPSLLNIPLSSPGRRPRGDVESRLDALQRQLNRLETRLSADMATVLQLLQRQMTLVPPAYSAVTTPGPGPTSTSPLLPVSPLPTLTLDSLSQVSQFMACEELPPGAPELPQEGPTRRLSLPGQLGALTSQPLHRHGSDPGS

As to `C[C@H](NC(=O)c1cc(C(F)(F)F)nn1C)c1nc(-c2ccnc(C(F)(F)F)c2)no1` [Compound 3], the “displacement at GABAA Cl– channels” value in the data set on GABAA Cl– channels was 74%. For the same compound, the firing in neurons entry in data set [1] is on record as “significant reduction in the firing”.
On to `CCOc1ccccc1S(=O)(=O)N1CC(c2nc(-c3ccsc3)no2)C1` [Compound 5, 5-(1-((2-Ethoxyphenyl)sulfonyl)azetidin-3-yl)-3-(thiophen-3-yl)-1,2,4-oxadiazole], for which, on WT human SLACK [2], the “IC50 (whole-cell EP)” value is given as “submicromolar potency”. In addition, the “Maxi-K (Slo1 α1/β3) IC50” value at Maxi-K (Slo1 α1/β3) was “inactive”. Moreover, the “IC50 / EC50” value against WT human SLACK [3] (setting [5]) was 2.1 µM.
In the case of `CC(C)Oc1ccccc1S(=O)(=O)N1CC(c2nc(-c3ccsc3)no2)C1` [Compound 27, 5-(1-((2-Isopropoxyphenyl)sulfonyl)azetidin-3-yl)-3-(thiophen-3-yl)-1,2,4-oxadiazole], at Maxi-K (Slo1 α1/β3), the “Maxi-K (Slo1 α1/β3) IC50” value was “inactive”. Also, the “IC50 / EC50” value on WT human SLACK [3] (setting [5]) turned out to be 3.7 µM.
The corresponding values for `CCOc1ccccc1S(=O)(=O)N1CC(c2nc(-c3ccc(F)cc3)no2)C1` [Compound 43, 5-(1-((2-Ethoxyphenyl)sulfonyl)azetidin-3-yl)-3-(4-fluorophenyl)-1,2,4-oxadiazole] are “inactive” and 3.2 µM.
Consider `CCOc1ccccc1S(=O)(=O)N1CC(c2nc(-c3ccc(F)cc3Cl)no2)C1` [Compound 58, 3-(2-Chloro-4-fluorophenyl)-5-(1-((2-ethoxyphenyl)sulfonyl)azetidin-3-yl)-1,2,4-oxadiazole], for which, at WT human SLACK [2], the “IC50 (whole-cell EP)” value is “submicromolar potency”. Moreover, at Maxi-K (Slo1 α1/β3), the “Maxi-K (Slo1 α1/β3) IC50” value is “inactive”. Moreover, on WT human SLACK [3] (setting [5]), the “IC50 / EC50” value came out at 2.1 µM.
In the case of `CCOc1ccccc1S(=O)(=O)N1CC(c2nc(-c3ccc(F)s3)no2)C1` [Compound 60, 5-(1-((2-Ethoxyphenyl)sulfonyl)azetidin-3-yl)-3-(5-fluorothiophen-2-yl)-1,2,4-oxadiazole], the “IC50 (whole-cell EP)” value on WT human SLACK [2] was “submicromolar potency”. Also, the “Maxi-K (Slo1 α1/β3) IC50” value at Maxi-K (Slo1 α1/β3) was “inactive”. The “A934T IC50” value at human A934T SLACK is listed as “submicromolar potency”. The “IC50 / EC50” value against WT human SLACK [3] (setting [5]) is 4.8 µM.
As for `CCOc1ccccc1S(=O)(=O)N1CCC(c2nc(-c3ccc(F)cc3)no2)CC1` [Compound 76], at Maxi-K (Slo1 α1/β3), the “Maxi-K (Slo1 α1/β3) IC50” value is “inactive”. The “IC50 / EC50” value against WT human SLACK [3] (setting [5]) was 4.9 µM.
On to `[2H]C([2H])([2H])C([2H])([2H])Oc1ccccc1S(=O)(=O)N1CC(c2nc(-c3ccc(F)cc3)no2)C1` [Compound 109, 5-(1-((2-(Ethoxy-d5)phenyl)sulfonyl)azetidin-3-yl)-3-(4-fluorophenyl)-1,2,4-oxadiazole], for which the “Maxi-K (Slo1 α1/β3) IC50” value on Maxi-K (Slo1 α1/β3) was “inactive”. Further, the “IC50 / EC50” value against WT human SLACK [3] (setting [5]) came out at 5.4 µM.
In the case of `O=S(=O)(c1ccccc1OCC(F)(F)F)N1CC(c2nc(-c3ccc(F)cc3)no2)C1` [Compound 113, 3-(4-Fluorophenyl)-5-(1-((2-(2,2,2-trifluoroethoxy)phenyl)sulfonyl)azetidin-3-yl)-1,2,4-oxadiazole], the “Maxi-K (Slo1 α1/β3) IC50” value at Maxi-K (Slo1 α1/β3) was “inactive”. For the same compound, at WT human SLACK [3] (setting [5]), the “IC50 / EC50” value came out at 8.8 µM.
The corresponding values for `O=S(=O)(c1cccc2c1OCCC2)N1CC(c2nc(-c3ccc(F)cc3)no2)C1` [Compound 119, 5-(1-(chroman-8-ylsulfonyl)azetidin-3-yl)-3-(4-fluorophenyl)-1,2,4-oxadiazole] are “inactive” and 8.7 µM.
For `O=S(=O)(c1cccc2ccoc12)N1CC(c2nc(-c3ccc(F)cc3)no2)C1` [Compound 120, 5-(1-(Benzofuran-7-ylsulfonyl)azetidin-3-yl)-3-(4-fluorophenyl)-1,2,4-oxadiazole], the “IC50 / EC50” value against WT human SLACK [3] (EC50 for compounds of mode Act) stood at 2.3 µM.
With `O=S(=O)(c1cccc2cccnc12)N1CC(c2nc(-c3ccc(F)cc3)no2)C1` [Compound 121, 3-(4-Fluorophenyl)-5-(1-(quinolin-8-ylsulfonyl)azetidin-3-yl)-1,2,4-oxadiazole], the “predicted hepatic clearance (CLHEP)” value in data set [4] is 75 mL/min/kg. In addition, at Maxi-K (Slo1 α1/β3), the “Maxi-K (Slo1 α1/β3) IC50” value is “inactive”. Also, at WT human SLACK [3] (setting [5]), the “IC50 / EC50” value amounted to 7.4 µM.
On to `Cc1ccc2cccc(S(=O)(=O)N3CC(c4nc(-c5ccc(F)cc5)no4)C3)c2n1` [Compound 122, 3-(4-Fluorophenyl)-5-(1-((2-methylquinolin-8-yl)sulfonyl)azetidin-3-yl)-1,2,4-oxadiazole], for which the “IC50 (whole-cell EP)” value on WT human SLACK [2] was “submicromolar potency”. Further, the hERG activity entry on hERG is “inactive”. In addition, the “Maxi-K (Slo1 α1/β3) IC50” value at Maxi-K (Slo1 α1/β3) is “inactive”. Further, the “A934T IC50” value on human A934T SLACK is on record as “submicromolar potency”. Moreover, the “IC50 / EC50” value on WT human SLACK [3] (setting [5]) was found to be 1.1 µM.
As to `O=S(=O)(c1cccn2ccnc12)N1CC(c2nc(-c3ccc(F)cc3)no2)C1` [Compound 125], the “IC50 / EC50” value on WT human SLACK [3] (EC50 for compounds of mode Act) was >10 µM.
The same measure, in the same setting: the result for `Cc1cn2cccc(S(=O)(=O)N3CC(c4nc(-c5ccc(F)cc5)no4)C3)c2n1` [Compound 126] reads >10 µM; that for `O=S(=O)(c1cccn2ncnc12)N1CC(c2nc(-c3ccc(F)cc3)no2)C1` [Compound 129], >10 µM; that for `Cc1nc2c(S(=O)(=O)N3CC(c4nc(-c5ccc(F)cc5)no4)C3)cccn2n1` [Compound 130], >10 µM.
Same read-out and setting: the result for `O=S(=O)(c1cccn2cnnc12)N1CC(c2nc(-c3ccc(F)cc3)no2)C1` [Compound 132] reads >10 µM.
As to `Cc1nnc2c(S(=O)(=O)N3CC(c4nc(-c5ccc(F)cc5)no4)C3)cccn12` [Compound 133], the “IC50 / EC50” value at WT human SLACK [3] (setting [5]) is “Inactive”. Also, at WT human SLACK [3] (Tl+ flux, HEK-293 cells expressing WT SLACK), the Mode result is “Inactive”.
